Data as given in ChEMBL document CHEMBL1145867, “Muraymycins, novel peptidoglycan biosynthesis inhibitors: synthesis and SAR of their analogues” (2003).
≈ marks a conversion by molar mass, not a printed value. Blank lines part the entries; values can stand above or below the molecule they belong to. Calls of active or inactive are those of the source. The calls are words filed in the database; no cut-off is given here.

Tests used:
Bacteria = experiment: In vitro antimicrobial activity against gram-negative organisms (10); format: functional
Outline: (§1)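 Broth microdilution per NCCLS guidance. Serial dilutions of each agent in microtiter plates are inoculated with each organism to 10⁵ CFU/mL and incubated 18–22 h at 35 C in ambient air. MIC is the lowest concentration giving complete growth inhibition, judged by the unaided eye.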

[1] = The inhibitory activity of compound against MraY or MurG at 100 ug/mL; Inhibit
[2] = The inhibitory activity of compound against MraY or MurG at 12.5 ug/mL; No Inhibition
[3] = The inhibitory activity of compound against MraY or MurG at 25 ug/mL; No Inhibition
[4] = The inhibitory activity of compound against MraY or MurG at 50 ug/mL; Inhibit
[5] = The inhibitory activity of compound against MraY or MurG at 6.25 ug/mL; No Inhibition
Staphylococcus sp. [6] = experiment: In vitro antimicrobial activity against Staphylococci; format: functional, staphyl ococcus species; outline: as §1
Enterococcus sp. = experiment: In vitro antimicrobial activity against Enterococci; format: functional; outline: as §1
Candida albicans = experiment: In vitro antimicrobial activity against Candida albicans GC 3066; format: functional; outline: as §1
Enterococcus faecalis [7] = experiment: In vitro antimicrobial activity against Enterococcus faecalis GC 2242; format: functional; outline: as §1
Enterococcus faecalis [8] = experiment: In vitro antimicrobial activity against Enterococcus faecalis GC 4555; format: functional; outline: as §1
Enterococcus faecalis [9] = experiment: In vitro antimicrobial activity against Enterococcus faecalis GC 842; format: functional; outline: as §1
Escherichia coli [10] = experiment: In vitro antimicrobial activity against Escherichia coli GC 2214; format: functional; outline: as §1
Escherichia coli [11] = experiment: In vitro antimicrobial activity against Escherichia coli GC 4559; format: functional; outline: as §1
Escherichia coli [12] = experiment: In vitro antimicrobial activity against Escherichia coli GC 4560; format: functional; outline: as §1
Enterobacter cloacae = experiment: In vitro antimicrobial activity against Enterobacter cloacae GC 3783; format: functional; outline: as §1
Klebsiella pneumoniae = experiment: In vitro antimicrobial activity against Klebsiella pneumoniae GC 4534; format: functional; outline: as §1
Morganella morganii = experiment: In vitro antimicrobial activity against Morganella morganii GC 4531; format: functional; outline: as §1
Pseudomonas aeruginosa [13] = experiment: In vitro antimicrobial activity against Pseudomonas aeruginosa GC 2214; format: functional; outline: as §1
Pseudomonas aeruginosa [14] = experiment: In vitro antimicrobial activity against Pseudomonas aeruginosa GC 4532; format: functional; outline: as §1
Staphylococcus sp. [15] = experiment: In vitro antimicrobial activity against CNS GC 4538; format: functional; outline: as §1
Staphylococcus aureus [16] = experiment: In vitro antimicrobial activity against Staphylococcu aureus GC 1131; format: functional
Outline: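 Broth dilution per NCCLS recommendations. Serial dilutions in microtiter plates inoculated to 10⁵ CFU/mL, then incubated 18–22 h at 35 C in ambient air. MIC taken as the lowest concentration giving complete growth inhibition by unaided eye.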

Staphylococcus aureus [17] = experiment: In vitro antimicrobial activity against Staphylococcu aureus GC 2216; format: functional; outline: as §1
Staphylococcus aureus [18] = experiment: In vitro antimicrobial activity against Staphylococcu aureus GC 4536; format: functional; outline: as §1
Staphylococcus sp. [19] = experiment: In vitro antimicrobial activity against CNS GC 4547; format: functional; outline: as §1
Escherichia coli [20] = experiment: In vitro antimicrobial activity against Escherichia coli GC 3226; format: functional; outline: as §1
Serratia marcescens = experiment: In vitro antimicrobial activity against Serratia marcescens GC 4077; format: functional; outline: as §1
[21] = The inhibitory activity of compound against MraY or MurG at 100 ug/mL; No Inhibition
[22] = The inhibitory activity of compound against MraY or MurG at 50 ug/mL; No Inhibition

SMILES: COc1ccc(Cn2c(=O)ccn([C@@H]3OC([C@H](O)[C@H](NCCCNC(=O)[C@H](NC(=O)[C@H](CCC/N=C(\N)N[N+](=O)[O-])NC(=O)N[C@H](C(=O)OCc4ccccc4)C(C)C)C(O)C(C)C)C(=O)OC(C)(C)C)[C@@H](O[Si](C)(C)C(C)(C)C)[C@H]3O[Si](C)(C)C(C)(C)C)c2=O)cc1 (stereo not given in full)
- MIC (Bacteria): > 128 µg/mL
- MIC (Staphylococcus sp. [6]): > 128 µg/mL
- MIC (Enterococcus sp.): > 128 µg/mL

SMILES: COc1ccc(Cn2c(=O)ccn([C@@H]3OC([C@H](O)[C@H](NCCCNC(=O)[C@H](NC(=O)OCc4ccccc4)C(O)C(C)C)C(=O)OC(C)(C)C)[C@@H](O[Si](C)(C)C(C)(C)C)[C@H]3O[Si](C)(C)C(C)(C)C)c2=O)cc1 (stereo not given in full)
- MIC (Bacteria): > 128 µg/mL
- MIC (Staphylococcus sp. [6]): > 128 µg/mL
- MIC (Enterococcus sp.): 128 µg/mL (≈ 123 µM)

SMILES: COc1ccc(Cn2c(=O)ccn([C@@H]3OC([C@H](O)[C@H](NCCCNC(=O)[C@@H](C)NC(=O)OCc4ccccc4)C(=O)OC(C)(C)C)[C@@H](O[Si](C)(C)C(C)(C)C)[C@H]3O[Si](C)(C)C(C)(C)C)c2=O)cc1 (stereo not given in full)
- MIC (Bacteria): > 128 µg/mL
- MIC (Staphylococcus sp. [6]): > 128 µg/mL
- MIC (Enterococcus sp.): 128 µg/mL (≈ 130 µM)

SMILES: COc1ccc(Cn2c(=O)ccn([C@@H]3OC([C@H](O)[C@H](NCCCNC(=O)[C@@H](CC(C)C)NC(=O)OCc4ccccc4)C(=O)O)[C@@H](O)[C@H]3O)c2=O)cc1 (stereo not given in full)
- MIC (Bacteria): > 128 µg/mL
- MIC (Staphylococcus sp. [6]): > 128 µg/mL
- MIC (Enterococcus sp.): 128 µg/mL (≈ 173 µM)

SMILES: COc1ccc(Cn2c(=O)ccn([C@@H]3OC([C@H](O)[C@H](NCCCNC(=O)[C@@H](CC(=O)OCc4ccccc4)NC(=O)OCc4ccccc4)C(=O)OC(C)(C)C)[C@@H](O[Si](C)(C)C(C)(C)C)[C@H]3O[Si](C)(C)C(C)(C)C)c2=O)cc1 (stereo not given in full)
- MIC (Bacteria): > 128 µg/mL
- MIC (Staphylococcus sp. [6]): > 128 µg/mL
- MIC (Enterococcus sp.): 4 µg/mL (≈ 3.58 µM)

SMILES: COc1ccc(Cn2c(=O)ccn([C@@H]3OC([C@H](O)[C@H](NCCCNC(=O)[C@@H](CC(C)C)NC(=O)[C@H](CCCN=C(N)N)NC(=O)N[C@H](C(=O)O)C(C)C)C(=O)O)[C@@H](O)[C@H]3O)c2=O)cc1 (stereo not given in full)
- MIC (Bacteria): > 128 µg/mL
- Inhibitory activity [21]: inactive
- Inhibitory activity [2]: inactive
- Inhibitory activity [3]: inactive
- Inhibitory activity [22]: inactive
- Inhibitory activity [5]: inactive
- MIC (Staphylococcus sp. [6]): > 128 µg/mL
- MIC (Enterococcus sp.): > 128 µg/mL

SMILES: COc1ccc(Cn2c(=O)ccn([C@@H]3OC([C@H](O)[C@H](NCCCNC(=O)[C@@H](CC(C)C)NC(=O)[C@H](CCCN=C(N)N)NC(=O)N[C@H](C(=O)O)C(C)C)C(=O)OC(C)(C)C)[C@@H](O[Si](C)(C)C(C)(C)C)[C@H]3O[Si](C)(C)C(C)(C)C)c2=O)cc1 (stereo not given in full)
- MIC (Bacteria): > 128 µg/mL
- MIC (Staphylococcus sp. [6]): > 128 µg/mL
- MIC (Enterococcus sp.): > 128 µg/mL

Other lines, results leading:

- MIC (Bacteria): 128 µg/mL (≈ 130 µM)
- Inhibitory activity [1]: Inhibit
- Inhibitory activity [2]: inactive
- Inhibitory activity [3]: inactive
- Inhibitory activity [4]: Inhibit
- Inhibitory activity [5]: inactive
- MIC (Staphylococcus sp. [6]): 16 µg/mL (≈ 16.3 µM)
- MIC (Enterococcus sp.): 4 µg/mL (≈ 4.06 µM)
SMILES: COc1ccc(Cn2c(=O)ccn([C@@H]3OC([C@H](O)[C@H](NCCCNC(=O)[C@H](N)CC(=O)OCc4ccccc4)C(=O)OC(C)(C)C)[C@@H](O[Si](C)(C)C(C)(C)C)[C@H]3O[Si](C)(C)C(C)(C)C)c2=O)cc1 (stereo not given in full)

- MIC (Candida albicans): > 128 µg/mL
- MIC (Enterococcus faecalis [7]): 8 µg/mL (≈ 7.68 µM)
- MIC (Enterococcus faecalis [8]): 8 µg/mL (≈ 7.68 µM)
- MIC (Enterococcus faecalis [9]): 8 µg/mL (≈ 7.68 µM)
- MIC (Bacteria): 128 µg/mL (≈ 123 µM)
- MIC (Escherichia coli [10]): 128 µg/mL (≈ 123 µM)
- MIC (Escherichia coli [11]): > 128 µg/mL
- MIC (Escherichia coli [12]): 8 µg/mL (≈ 7.68 µM)
- MIC (Enterobacter cloacae): > 128 µg/mL
- MIC (Klebsiella pneumoniae): > 128 µg/mL
- MIC (Morganella morganii): 128 µg/mL (≈ 123 µM)
- Inhibitory activity [1]: Inhibit
- Inhibitory activity [2]: inactive
- Inhibitory activity [3]: inactive
- Inhibitory activity [4]: Inhibit
- Inhibitory activity [5]: inactive
- MIC (Pseudomonas aeruginosa [13]): > 128 µg/mL
- MIC (Pseudomonas aeruginosa [14]): > 128 µg/mL
- MIC (Staphylococcus sp. [6]): 4 µg/mL (≈ 3.84 µM)
- MIC (Staphylococcus sp. [15]): 8 µg/mL (≈ 7.68 µM)
- MIC (Staphylococcus sp. [15]; Staphylococcus sp., read-out: MIC): 8 µg/mL (≈ 7.68 µM)
- MIC (Staphylococcus aureus [16]): 4 µg/mL (≈ 3.84 µM)
- MIC (Staphylococcus aureus [17]): 8 µg/mL (≈ 7.68 µM)
- MIC (Staphylococcus aureus [18]): 8 µg/mL (≈ 7.68 µM)
- MIC (Staphylococcus sp. [19]): 16 µg/mL (≈ 15.4 µM)
- MIC (Escherichia coli [20]): 128 µg/mL (≈ 123 µM)
- MIC (Enterococcus sp.): 8 µg/mL (≈ 7.68 µM)
- MIC (Serratia marcescens): 128 µg/mL (≈ 123 µM)
SMILES: COc1ccc(Cn2c(=O)ccn([C@@H]3OC([C@H](O)[C@H](NCCCNC(=O)[C@H](N)CCCCNC(=O)OCc4ccccc4)C(=O)OC(C)(C)C)[C@@H](O[Si](C)(C)C(C)(C)C)[C@H]3O[Si](C)(C)C(C)(C)C)c2=O)cc1 (stereo not given in full)

- MIC (Bacteria): 64 µg/mL (≈ 48.7 µM)
- MIC (Staphylococcus sp. [6]): 128 µg/mL (≈ 97.4 µM)
- MIC (Enterococcus sp.): 64 µg/mL (≈ 48.7 µM)
SMILES: COc1ccc(Cn2c(=O)ccn([C@@H]3OC([C@H](O)[C@H](NCCCNC(=O)[C@H](NC(=O)[C@H](CCC/N=C(\N)N[N+](=O)[O-])NC(=O)N[C@H](C(=O)OCc4ccccc4)C(C)C)C(C)O)C(=O)OC(C)(C)C)[C@@H](O[Si](C)(C)C(C)(C)C)[C@H]3O[Si](C)(C)C(C)(C)C)c2=O)cc1 (stereo not given in full)
